S1P4 agonist – S1P4 receptor agonists, primary screen, cell-based; S1P4-expressing cell line, agonist reporter assay; Sphingosine 1-phosphate receptor 4 (Homo sapiens), O95977; 0.35% of 220,000 active; AID 1509, 2009; activation, % at 4.98 µM; in the data active = activation above about 11%;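 note: 0% = DMSO vehicle and 100% = reference agonist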
Mdm2 ligase inh – MDM2-luciferase reporter signal enhancers, primary screen, MDM2 E3 ligase inhibitor project, cell-based, luminescence, 1536-well | E3 ubiquitin-protein ligase Mdm2 (Homo sapiens), Q00987 | cell-based MDM2 ubiquitination luciferase reporter, 2 h; 0 = plate control, 100 = twice control, blank-subtracted | signal enhancement, % at 5 µM | 0.11% of 210,000 active | AID 1230, 2008;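 active = signal enhancement of 30% or more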;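 note: luminescence tracks abundance of the self-degrading MDM2-luciferase fusion protein; higher signal means inhibition of MDM2 E3 ligase activity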
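Material: Stable MDM2–luciferase fusion reporter cells | Amount: 2000 cells seeded into each well | Dosing: One concentration, 5 µM, with 0.2% DMSO | Incubation: 4 h cell settling then 2 h compound exposure, 37 °C | Measured by: Luciferase luminescence | Read-out basis: % enhancement relative to plate controls after blank subtraction | Benchmarks: Control and blank well means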
S1P4 antag – S1P4 receptor antagonists, primary screen, cell-based | S1P4-expressing cells, antagonist mode, reporter read-out | inhibition, % at 4.98 µM | Sphingosine 1-phosphate receptor 4 (Homo sapiens), O95977 | AID 1510, 2009 | 0.26% of 220,000 active; in the data active = inhibition above about 29%;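 note: 0% = wells stimulated with agonist and 100% = vehicle wells without agonist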
S1P3 antagonist – S1P3 receptor antagonists, primary screen, cell-based | Sphingosine 1-phosphate receptor 3 (Homo sapiens), Q99500 | CHO S1P3 NFAT-BLA reporter, FRET fluorescence, antagonist mode | inhibition, % at 4.98 µM | 0.27% of 170,000 active;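 active = inhibition above the plate cutoff, the mean inhibition of test wells on that plate plus 3 SD, cut at about 28% in these data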;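 note: cells challenged with S1P at its EC80 of 0.8 µM; blue over green emission ratio from cleaved BLA substrate after 4 h stimulation; 0% = S1P-stimulated wells and 100% = unstimulated DMSO-only wells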
Target sequence (Q99500 whole entry, looked up): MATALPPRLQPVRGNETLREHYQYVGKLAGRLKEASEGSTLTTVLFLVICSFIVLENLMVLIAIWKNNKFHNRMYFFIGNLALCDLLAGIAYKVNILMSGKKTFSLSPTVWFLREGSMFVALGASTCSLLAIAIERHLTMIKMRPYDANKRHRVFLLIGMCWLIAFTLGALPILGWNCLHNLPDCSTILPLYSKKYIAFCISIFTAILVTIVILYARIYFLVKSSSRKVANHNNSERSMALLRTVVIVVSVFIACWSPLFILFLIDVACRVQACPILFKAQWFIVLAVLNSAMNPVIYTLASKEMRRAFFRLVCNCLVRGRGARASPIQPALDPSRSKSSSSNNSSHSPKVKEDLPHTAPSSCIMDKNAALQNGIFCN
L major viab – Leishmania major promastigote growth inhibition, primary screen; Leishmania major promastigotes, resazurin fluorescence viability; inhibition, % at 10 µM; 9% of 200,000 active; AID 1063, 2008; in the data active = inhibition above about 50%;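 note: promastigotes grown with compound for 44 hours at 28 °C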
The depositor's hits bear a star; . = not tested or not shown. The entries come from a sample that favours hits as a whole.

SMILES	S1P4 agonist	Mdm2 ligase inh	S1P4 antag	S1P3 antagonist	L major viab
O=C(NNc1ccc(O)cc1)c1ccc(Br)cc1	0	-22	-14	0	98*
CC(C)(C)n1nnnc1C(c1cccs1)N(Cc1ccccc1)Cc1cccnc1 (stereo unspecified)	7	-4	-3	-19	99*
c1cc(Nc2cccc3nccnc23)c2nccnc2c1	1	-10	-18	0	-1
CN1CCc2c(c3ccccc3n2Cc2ccccc2)C1	1	-11	-18	-18	100*
O=C(COc1ccc(Cl)cc1Cl)NCC(=O)N/N=C/c1c[nH]c2ccccc12	0	-7	-2	-4	70*
CCOC(=O)c1ccc(NC(=O)COc2ccccc2CNCCc2ccccc2)cc1	-4	-15	26	-14	101*
CC(C)(C)c1ccc(Cn2cnc(-c3ccc([N+](=O)[O-])cc3)c2)cc1	0	6	-6	16	89*
C=CCSc1nnnn1-c1ccc(OC)cc1	1	-15	-23	.	-3
COc1ccc(Nc2nnc(SCC(=O)c3cc(C)n(CC4CCCO4)c3C)s2)cc1 (stereo unspecified)	1	-12	-22	.	50*
O=C(c1ccccc1F)N1CCN(c2ccc([N+](=O)[O-])c3ncccc23)CC1	0	-18	-15	-4	-1
C/C(=N\OCC(=O)Nc1c(C)cc(C)cc1C)c1ccc2c(c1)OCCO2	4	0	3	-21	2
O=C(c1ccc([N+](=O)[O-])cc1)N1CCSC1c1ccc(Br)cc1 (stereo unspecified)	3	5	0	-3	5
CC(C)CC(C(=O)NC1CCCC1)N(Cc1cccs1)C(=O)c1snc(C(N)=O)c1N (stereo unspecified)	0	.	-5	.	93*
CC(OC(=O)c1cc(-c2cccnc2)nc2ccccc12)C(=O)Nc1ccc2ccccc2c1 (stereo unspecified)	0	-7	-27	1	75*
CN1CCN(C(c2ccccc2)c2nnnn2Cc2ccccc2)CC1 (stereo unspecified)	3	-11	-17	.	-2
Cc1cccc(C)c1-n1nnnc1C(C)(C)N1CCN(N=O)CC1	1	-9	0	-6	.
CC(C)N(O)C(=O)NC(C)(C)C	-2	6	-2	-36	-4
CC(C)[C@@H]1CC[C@@H](C)C[C@H]1OC(=O)C[n+]1cc(-c2ccc(Cl)cc2)n2c1CCCCC2	1	-84	-4	9	.
COc1cc(/C=N/NC(=O)c2ccc(F)cc2)ccc1OC(=O)c1ccco1	0	2	6	-3	-7
NC(=O)c1ccccc1N/C=C/C(=O)c1ccc(F)cc1	0	-70	3	.	3
CCCCNC(=O)/C(=C\c1ccc([N+](=O)[O-])o1)NC(=O)c1ccccc1	0	-15	3	-21	67*
CCN1CCN(c2cc(C)c3cc(NC(=O)c4ccc(Br)o4)ccc3n2)CC1	0	-26	4	.	100*
COc1ccccc1Sc1nc(-c2ccccn2)ncc1OC	2	-8	-11	9	83*
O=C(OCn1ncc(Cl)c(Cl)c1=O)c1cccc(C(F)(F)F)c1	-4	10	34*	.	59*
CCOC(=O)C1(CCOc2ccccc2)CCN(Cc2ccc(NC(C)=O)cc2)CC1	0	1	8	-8	87*
SMILES	S1P4 agonist	Mdm2 ligase inh	S1P4 antag	S1P3 antagonist	L major viab
COc1ccc(NC(=S)NCCN2CCC(C)CC2)cc1Cl	0	.	-8	-13	69*
O=C(/C=C/c1ccc(OCc2ccccc2)c(OCc2ccccc2)c1)c1cccnc1	0	-11	-7	-14	100*
COC(=O)c1c(NC(=O)CC2Nc3ccccc3NC2=O)sc(C)c1C (stereo unspecified)	2	-23	-5	.	-3
CN(Cc1cn(-c2ccccc2)nc1-c1ccc2c(c1)OCO2)Cc1nccn1C	-1	0	11	-9	24
Cc1ccccc1C(=O)O/N=C/c1c(N2CCOCC2)n(C)c2ccccc12	0	-6	-5	.	100*
O=C(N/N=C/c1c[nH]c2ccccc12)c1ccncc1	0	8	-5	-2	56*
Cc1noc(NS(=O)(=O)c2ccc(NC(=O)CSc3nnc4c(n3)[nH]c3ccccc34)cc2)c1C	0	-2	0	-6	57*

Screens (PubChem)
